# ChEMBL document CHEMBL3992564, “Design and synthesis of novel, potent and selective hypoxanthine analogs as adenosine A1 receptor antagonists and their biological evaluation” (Bioorg Med Chem, 2017)
# The source made the active and inactive calls. The rule behind the calls is not given here.
# Columns and labels:
# Adenosine receptor A2a = Adenosine receptor A2a (Homo sapiens, UniProt P29274); experiment: Displacement of [3H]ZM241385 from human adenosine A2A receptor expressed in HEK293 cell membranes at 1 uM after 90 mins relative to control
# In short: (§1)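 Membranes from HEK-293 cells stably transfected with human receptor, pre-treated with adenosine deaminase. Radioligands: 1 nM [3H]DPCPX (A1), 1 nM [3H]ZM241385 (A2A), 1.6 nM [3H]MRS-1754 (A2B), 2 nM [3H]HEMADO (A3). Buffers: Tris pH 7.4 (A1, A2A, A3) or pH 6.5 (A2B), with ADA. Incubated 90 min at room temperature, then filtered. Nonspecific binding defined with 100 µM NECA. Ki from 8 concentrations run in triplicate.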
# [1] = target: T1, Adenosine receptor A2b (Homo sapiens) (UniProt P29275); experiment: Displacement of [3H]MRS-1754 from human adenosine A2B receptor expressed in HEK293 cell membranes at 1 uM after 90 mins relative to control; in short: as §1
# T1 sequence (whole entry): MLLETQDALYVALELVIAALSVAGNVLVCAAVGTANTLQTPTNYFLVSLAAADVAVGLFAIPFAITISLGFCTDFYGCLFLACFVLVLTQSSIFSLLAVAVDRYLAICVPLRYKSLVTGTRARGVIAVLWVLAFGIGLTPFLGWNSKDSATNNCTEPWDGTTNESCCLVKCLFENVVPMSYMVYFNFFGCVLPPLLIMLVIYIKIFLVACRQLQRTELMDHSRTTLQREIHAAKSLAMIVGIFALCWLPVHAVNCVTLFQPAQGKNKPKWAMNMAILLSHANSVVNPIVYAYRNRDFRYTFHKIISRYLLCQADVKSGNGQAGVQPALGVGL
# Adenosine receptor A1 [2] = target: T2, Adenosine receptor A1 (Homo sapiens, UniProt P30542); experiment: Displacement of [3H]DPCPX from human adenosine A1 receptor expressed in HEK293 cell membranes after 90 mins
# T2 sequence (P30542 whole entry): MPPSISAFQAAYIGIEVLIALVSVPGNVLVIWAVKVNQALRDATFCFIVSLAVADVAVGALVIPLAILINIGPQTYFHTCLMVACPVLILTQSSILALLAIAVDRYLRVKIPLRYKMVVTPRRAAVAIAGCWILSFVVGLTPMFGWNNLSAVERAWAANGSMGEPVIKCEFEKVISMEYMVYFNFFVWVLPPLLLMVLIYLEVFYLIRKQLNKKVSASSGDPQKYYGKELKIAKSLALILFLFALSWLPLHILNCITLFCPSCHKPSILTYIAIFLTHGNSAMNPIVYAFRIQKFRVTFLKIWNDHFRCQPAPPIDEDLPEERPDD
# Adenosine receptor A1 [3] = target: T2, Adenosine receptor A1; experiment: (§2) Antagonist activity at human adenosine A1 receptor expressed in HEK293 cells assessed as reduction in CPA-mediated inhibition of forskolin-stimulated cAMP level preincubated for 15 mins followed by CPA treatment for 15 mins and subsequent addition of forskolin measured after 30 mins by HTRF assay; assay type: functional, cell-based
# [4] = target: T3, Adenosine receptor A3 (Homo sapiens) (UniProt P0DMS8); experiment: Displacement of [3H]HEMADO from human adenosine A3 receptor expressed in HEK293 cell membranes at 1 uM after 90 mins relative to control; in short: as §1
# T3 sequence (whole entry): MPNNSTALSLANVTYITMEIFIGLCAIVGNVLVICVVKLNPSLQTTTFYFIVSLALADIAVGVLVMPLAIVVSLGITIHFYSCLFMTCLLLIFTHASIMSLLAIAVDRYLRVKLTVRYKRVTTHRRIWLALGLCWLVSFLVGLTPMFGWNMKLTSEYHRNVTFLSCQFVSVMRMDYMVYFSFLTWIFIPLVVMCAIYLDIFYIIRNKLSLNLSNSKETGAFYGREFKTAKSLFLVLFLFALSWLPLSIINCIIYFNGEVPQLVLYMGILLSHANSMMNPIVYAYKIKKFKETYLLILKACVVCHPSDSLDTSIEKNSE
# Adenosine receptor A3 = target: T4, Adenosine receptor A3 (Homo sapiens, UniProt P0DMS8); experiment: Displacement of [3H]HEMADO from human adenosine A3 receptor expressed in HEK293 cell membranes after 90 mins; in short: as §1
# T4 sequence (P0DMS8 whole entry): T3 sequence (whole entry)
# [5] = target: T5, Adenosine receptor A1 (Homo sapiens) (UniProt P30542); experiment: Displacement of [3H]DPCPX from human adenosine A1 receptor expressed in HEK293 cell membranes at 1 uM after 90 mins relative to control; in short: as §1
# T5 sequence (whole entry): T2 sequence (P30542 whole entry)
# [6] = Metabolic stability in human liver microsomes assessed as parent compound remaining measured after 30 mins in presence of NADPH; assay type: ADME, microsome; conditions: read-out: Stability
# [7] = Metabolic stability in rat liver microsomes assessed as parent compound remaining measured after 30 mins in presence of NADPH; assay type: ADME, microsome; conditions: read-out: Stability
# Liver [8] = experiment: Metabolic stability in rat liver microsomes assessed as metabolic rate measured after 30 mins in presence of NADPH; assay type: ADME, microsome; conditions: 0.5 h
# Liver [9] = experiment: Metabolic stability in human liver microsomes assessed as metabolic rate measured after 30 mins in presence of NADPH; assay type: ADME, microsome; conditions: 0.5 h
# Rattus norvegicus [10] = experiment: Natriuretic activity in Wistar rat at 0.1 mg/kg, po via gavage measured after 4 hrs; assay type: functional, organism-based
# In short: (§3)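 Male Wistar rats (250-300 g, n = 6) dosed orally at 5 mL/kg. Vehicles: DMAC 5%/NaOH/saline, or NMP 10%/PEG-400 20%/saline pH 12.0. Rats were then kept singly in metabolic cages without food or water for 4 h. Urine volume, Na+ and K+ were measured with a biochemistry analyser.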
# Rattus norvegicus [11] = experiment: Diuretic activity in Wistar rat at 0.1 mg/kg, po via gavage measured after 4 hrs; assay type: functional, organism-based; in short: as §3
# [12] = target: T5, Adenosine receptor A1 (Homo sapiens); experiment: as §2, with “level at 30 uM” for “level”, “assay relative to control” for “assay”; assay type: functional, cell-based
# In short: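 Overnight HEK-A1 or HEK-A2B cultures were treated with 1 U/mL ADA for 90 min at 37°C. Compound was added for 15 min, then agonist for 15 min (1 nM CPA for A1; 70 nM NECA for A2B) at room temperature in incomplete DMEM with ADA. Rolipram (20 µM) was included for A1 only. cAMP was read by HTRF.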
# Adenosine receptor A2a, sequence (P29274 whole entry): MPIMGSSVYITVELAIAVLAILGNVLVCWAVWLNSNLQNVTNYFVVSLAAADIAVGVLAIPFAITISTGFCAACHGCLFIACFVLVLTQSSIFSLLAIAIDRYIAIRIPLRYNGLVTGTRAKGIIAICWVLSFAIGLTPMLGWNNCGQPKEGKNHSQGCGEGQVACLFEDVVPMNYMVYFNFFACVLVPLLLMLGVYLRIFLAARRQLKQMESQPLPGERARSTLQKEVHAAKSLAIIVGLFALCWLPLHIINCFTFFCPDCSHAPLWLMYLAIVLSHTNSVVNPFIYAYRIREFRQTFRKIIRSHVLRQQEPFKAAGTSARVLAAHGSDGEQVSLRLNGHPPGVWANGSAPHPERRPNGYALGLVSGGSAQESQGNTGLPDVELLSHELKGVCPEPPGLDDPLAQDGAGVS
SMILES,inhibition (Adenosine receptor A2a) [%],inhibition [1] [%],Ki (Adenosine receptor A1 [2]) [nM],inhibition [4] [%],further results
CCCn1c(Nc2cccc(C(F)(F)F)c2)nc2nc(C3CCCC3)[nH]c2c1=O,27,5,370,,
CCCn1c(Oc2cccc3cc[nH]c23)nc2nc(C3CCCC3)[nH]c2c1=O,25,42,5.5,40,Ki (Adenosine receptor A1 [3]): 5.6 nM
CCCn1c(Nc2ccccc2)nc2nc(C3CCCC3)[nH]c2c1=O,,,> 1000,,
CCCn1c(Oc2cccc(OC)c2)nc2nc(C3CCCC3)[nH]c2c1=O,36,70,,,IC50 (Adenosine receptor A3): 430 nM
CCCn1c(Oc2cccc(C(F)(F)F)c2)nc2nc(C3CCCC3)[nH]c2c1=O,34,0,19,35,Ki (Adenosine receptor A1 [3]): 5.9 nM
CCCn1c(O[C@H]2CCOC2)nc2nc(C3CCCC3)[nH]c2c1=O,,,85,,
CCCn1c(Oc2cncc(Cl)c2)nc2nc(C3CCCC3)[nH]c2c1=O,22,37,12,76,Ki (Adenosine receptor A1 [3]): 2.2 nM
CCCn1c(NCC(=O)O)nc2nc(C3CCCC3)[nH]c2c1=O,0,9,,0,inhibition [5]: 72%
CCCn1c(NCc2ccc(C)cc2)nc2nc(C3CCCC3)[nH]c2c1=O,0,6,27,24,
CCCn1c(NCc2ccc(C(F)(F)F)cc2)nc2nc(C3CCCC3)[nH]c2c1=O,0,0,23,23,
CCCn1c(-c2cccc(O)c2)nc2nc(C3CCCC3)[nH]c2c1=O,74,100,1,,Ki (Adenosine receptor A1 [3]): 0.2 nM
CCCn1c(OC2CCCC2)nc2nc(C3CCCC3)[nH]c2c1=O,85,92,14,79,Ki (Adenosine receptor A1 [3]): 13 nM
CCCn1c(Oc2ccc(C)nc2)nc2nc(C3CCCC3)[nH]c2c1=O,,,630,,
CCCn1c(Nc2ccc(F)cc2)nc2nc(C3CCCC3)[nH]c2c1=O,0,6,> 1000,24,
CCCn1c(Oc2cccc3[nH]ccc23)nc2nc(C3CCCC3)[nH]c2c1=O,,,74,,
CCCn1c(Oc2ccc3[nH]ccc3c2)nc2nc(C3CCCC3)[nH]c2c1=O,0,0,36,34,
COc1ccc(CCN(C)CCCC(C#N)(c2ccc(OC)c(OC)c2)C(C)C)cc1OC (configuration not stated),,,,,remaining at 0.5 h [6]: 78%; remaining at 0.5 h [7]: 68%
CCCn1c(Oc2cccc(O)c2)nc2nc(C3CCCC3)[nH]c2c1=O,81,53,10.5,69,
C[C@]12CC[C@H]3[C@@H](CCC4=CC(=O)CC[C@@]43C)[C@@H]1CC[C@@H]2O [TESTOSTERONE],,,,,remaining at 0.5 h [6]: 84%; Drug metabolism (Liver [8]): > 1.52 nmol/min/mg; Drug metabolism (Liver [9]): 0.05 nmol/min/mg; remaining at 0.5 h [7]: 2%

SMILES,inhibition (Adenosine receptor A2a) [%],inhibition [1] [%],Ki (Adenosine receptor A1 [2]) [nM],inhibition [4] [%],further results
CCCn1c(O[C@@H]2CCOC2)nc2nc(C3CCCC3)[nH]c2c1=O,,,50,,
CCCn1c(NCc2ccc(C(=O)O)cc2)nc2nc(C3CCCC3)[nH]c2c1=O,31,16,,,inhibition [5]: 54%
CCCn1c(OC2CCOCC2)nc2nc(C3CCCC3)[nH]c2c1=O,82,56,20,0,Ki (Adenosine receptor A1 [3]): 12 nM
CCCn1c(OC2CCOC2)nc2nc(C3CCCC3)[nH]c2c1=O (configuration not stated),,,59,,
CCCn1c(Oc2cc(C)ccn2)nc2nc(C3CCCC3)[nH]c2c1=O,,,> 1000,,
CCCn1c(Oc2cccnc2Cl)nc2nc(C3CCCC3)[nH]c2c1=O,,,3.6,,
CCCn1c(Nc2cccc(F)c2)nc2nc(C3CCCC3)[nH]c2c1=O,31,16,4500,,
CCCn1c(NCc2cccc(Cl)c2)nc2nc(C3CCCC3)[nH]c2c1=O,,,120,,
CCCn1c(=O)c2nc(C34CC5CC(CC3C5)C4)[nH]c2n(CCC)c1=O,,,,,Activity (Rattus norvegicus [10]): Active; Activity (Rattus norvegicus [11]): Active
CCCn1c(NCCO)nc2nc(C3CCCC3)[nH]c2c1=O,5,31,,0,inhibition [5]: 36%
CCCn1c(-c2ccc(C(F)(F)F)cc2)nc2nc(C3CCCC3)[nH]c2c1=O,0,12,,5,inhibition [5]: 70%
CCCn1c(Oc2ccc(S(N)(=O)=O)cc2)nc2nc(C3CCCC3)[nH]c2c1=O,,,> 1000,,
CCCn1c(-c2cccc(C(F)(F)F)c2)nc2nc(C3CCCC3)[nH]c2c1=O,0,14,,0,Ki (Adenosine receptor A1 [3]): 12 nM; inhibition [5]: 100%
CCCn1c(-c2cccc(C(=O)O)c2)nc2nc(C3CCCC3)[nH]c2c1=O,,,,,inhibition [12]: < 50%; inhibition [5]: inactive
CCCn1c(Oc2ccc(C(N)=O)cc2)nc2nc(C3CCCC3)[nH]c2c1=O,,,> 1000,,
CCCn1c(OC2CCN(C)C2)nc2nc(C3CCCC3)[nH]c2c1=O (configuration not stated),,,> 1000,,
CCCn1c(Oc2cccc(CC(=O)O)c2)nc2nc(C3CCCC3)[nH]c2c1=O,,,> 1000,,
CCCn1c(-c2cccc(C(N)=O)c2)nc2nc(C3CCCC3)[nH]c2c1=O,,,> 1000,,
